Measured values as given in ChEMBL document CHEMBL1123272, “Comparison of (-)-eseroline with (+)-eseroline and dihydroseco analogues in antinociceptive assays: confirmation of rubreserine structure by X-ray analysis” (1986).
Calls of active or inactive are those of the source. No cut-off for these calls is given here.

Key:
[1] = test system: Mus musculus; experiment: Compound was tested in vivo for narcotic agonist activity (dose in sc, mg/kg) in mice using hot plate assay; assay type: functional
Procedure, shortened: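 Mouse hot-plate test for narcotic agonist activity with subcutaneous dosing. Values are in mg/kg with 95% confidence limits.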

[2] = test system: Mus musculus; experiment: Compound was tested in vivo for narcotic agonist activity (dose in sc, mg/kg) in mice using phenylquinone assay.; assay type: functional
[3] = test system: Mus musculus; experiment: Compound was tested in vivo for narcotic agonist activity (dose in sc, mg/kg) in mice using tail flick assay.; assay type: functional
[4] = test system: Mus musculus; experiment: Compound was tested in vivo for narcotic antagonist activity (dose in sc, mg/kg) in mice using tail flick antagonism assay; I = Inactive at 1,10, 30 mg/kg; assay type: functional, organism-based; set-up: dose 30 mg/kg
Procedure, shortened: (§1)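 Mouse tail-flick antagonism assay against morphine, with the test compound given subcutaneously and doses in mg/kg. It was run by an outside laboratory (Medical College of Virginia).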

[5] = test system: Mus musculus; experiment: Compound was tested in vivo for narcotic agonist activity (dose in sc, mg/kg) in mice using hot plate assay; I = Inactive at 1,10, 30 mg/kg; assay type: functional, organism-based; set-up: dose 30 mg/kg
[6] = test system: Mus musculus; experiment: Compound was tested in vivo for narcotic agonist activity (dose in sc, mg/kg) in mice using tail flick assay; I = Inactive at 1,10, 30 mg/kg; assay type: functional, organism-based; set-up: dose 30 mg/kg
[7] = test system: Mus musculus; experiment: Compound was tested in vivo for narcotic agonist activity (dose in sc, mg/kg) in mice using phenylquinone assay; I = Inactive at 1,10, 30 mg/kg; assay type: functional, organism-based; set-up: dose 30 mg/kg
[8] = test system: Mus musculus; experiment: Compound was tested in vivo for narcotic antagonist activity (dose in sc, mg/kg) in mice using tail flick antagonism assay; assay type: functional; procedure, shortened: as §1
[9] = test system: Mus musculus; experiment: Compound was tested in vivo for narcotic agonist activity (dose in sc, mg/kg) in mice using phenylquinone assay; assay type: functional
[10] = test system: Mus musculus; experiment: Compound was tested in vivo for narcotic agonist activity (dose in sc, mg/kg) in mice using tail flick assay; assay type: functional
[11] = test system: Mus musculus; experiment: Compound was tested in vivo for narcotic antagonist activity (dose in sc, mg/kg) in mice using tail flick antagonism assay; I =inactive at 1, 10, 30 mg/kg; assay type: functional, organism-based; set-up: dose 30 mg/kg; procedure, shortened: as §1

SMILES | Activity [1] | Activity [2] | Activity [4] | Activity [5] | Activity [6] | other results
CN1CC[C@@]2(C)c3cc(O)ccc3N(C)[C@@H]12 | 1.6 | 0.7 | inactive |  |  | Activity [3]: 2.3
C=CCN1CC[C@]23c4c5ccc(O)c4O[C@H]2C(=O)CC[C@@]3(O)[C@H]1C5 [NALOXONE] |  |  |  | inactive | inactive | Activity [7]: inactive; Activity [8]: 0.03
CN1CC[C@]2(C)c3cc(O)ccc3N(C)[C@H]12 |  | 2.3 | inactive | inactive | inactive | 
CN1CC[C@]23c4c5ccc(O)c4O[C@H]2[C@@H](O)C=C[C@H]3[C@H]1C5 [MORPHINE] | 1.3 |  |  |  |  | Activity [9]: 0.23; Activity [10]: 5.8; Activity [11]: inactive
CN1c2ccc(O)cc2[C@]2(C)CCN[C@H]12 |  |  |  | inactive |  | 
